Our source for the folding enthalpy and Tm values is the array DNA melting data of Ke et al. (doi:10.1101/2024.01.08.574731).

Series [1] can be described thus: folding enthalpy; higher = less favourable; fluorescence melt of hairpins on a sequencing array, two-state fit. Conditions: sodium 0.088 M. In short, it runs like this: (§1)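 Hairpins were imaged by Cy3 fluorescence on a sequenced MiSeq flow cell with annealed Cy3 and quencher oligos, in 50 mM Na-HEPES pH 8.0, 25 mM NaCl, in 2.5 °C steps up to 60 °C. Bootstrapped two-state fits of normalised signals gave melting temperature and folding enthalpy. Four replicates were combined by inverse variance, and fitted temperatures were raised by 9.35 °C to match UV melts.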

Series [2] can be described thus: melting temperature; fluorescence melt of hairpins on a sequencing array, two-state fit, raised by 9.35 °C to match UV melts. To be noted: sodium 0.088 M. Put shortly: as §1

On to GATCCAGGGTGGATC ((((((...)))))), for which, in series [1], the folding enthalpy was -31.5 kcal/mol. The Tm in series [2] stood at 49.3 °C.
The matching figures for GATCAGAACACTGATC ((((((....)))))): -32.1 kcal/mol and 48.5 °C.
On to GATCCTCCAAGGATC ((((((...)))))), for which, in series [1], the folding enthalpy was -31.8 kcal/mol. The Tm in series [2] worked out at 53.7 °C.
The matching figures for GTCTGGGGAAACTCGGAC (((.(.(....).).))): -28.8 kcal/mol and 37.1 °C.
Consider GCCTTGCGAAAGCACTGC ((..(((....)))..)), for which the folding enthalpy in series [1] is -8.58 kcal/mol. For the same sequence, the Tm in series [2] was found to be 40.3 °C.
The matching figures for GCTGCGCGAAAGCCCAGC ((((.((....)).)))): -31.1 kcal/mol and 63.5 °C.
For GATCTACAAATAGATC ((((((....)))))), the folding enthalpy in series [1] was -25.4 kcal/mol. Besides, the Tm in series [2] was found to be 36.6 °C.
Turning to GTTCATGGAAACGTGAAC (((((.(....).))))), in series [1], the folding enthalpy was -40.6 kcal/mol. In series [2], the Tm came to 46.4 °C.
For GACGGACGAAAGTCGGTC (((.(((....))).))), the folding enthalpy in series [1] was -35.2 kcal/mol. Moreover, the Tm in series [2] is 58.1 °C.
With GGTGGCGAAAGCCGCACC ((((((....)))..))), the folding enthalpy in series [1] is -9.89 kcal/mol. Besides, the Tm in series [2] was found to be 47.7 °C.
Take GGCGCGTCGAAAGACGCC (((..(((....)))))): the folding enthalpy in series [1] is -7.03 kcal/mol. The Tm in series [2] turned out to be 47.8 °C.
The matching figures for GCATAGCGAAAGCTAAGC ((.((((....)))).)): -16.2 kcal/mol and 51.2 °C.
The matching figures for GACATGGGAAACTATGTC (((((.(....).))))): -27.6 kcal/mol and 44.4 °C.
Regarding GTACCCGGAAACAGGTAC (((((.(....).))))), the folding enthalpy in series [1] is -25.7 kcal/mol. For the same sequence, the Tm in series [2] is 39.4 °C.
As for CGTGCCGGAAACGGACG (((.(((....)))))), in series [1], the folding enthalpy is -22 kcal/mol. In series [2], the Tm is 48.7 °C.
The matching figures for GATCCCGAAAGGGGATC ((((((....))).))): -31.4 kcal/mol and 57.8 °C.
The matching figures for GGCCACGAAAGTGTGGCC ((((((....)))..))): -33.6 kcal/mol and 68.5 °C.
On to GGGGCATCGAAAGATCCC (((..(((....)))))), for which the folding enthalpy in series [1] is -21.9 kcal/mol. In series [2], the Tm came to 48.4 °C.
As to GAACACGAAAGTGCTTC ((((((....))).))), the folding enthalpy in series [1] is -20.2 kcal/mol. Moreover, the Tm in series [2] stood at 41.9 °C.
Turning to GCCCGAGGAAACTTGGGC ((((.((....)).)))), the folding enthalpy in series [1] is -41.1 kcal/mol. Besides, the Tm in series [2] came to 58.1 °C.
The matching figures for GCGGTGTCCCGC ((((....)))): -32.1 kcal/mol and 56.5 °C.
The matching figures for GCAGGACGAAAGTCTTGC (((.(((....))).))): -41.5 kcal/mol and 58.5 °C.
The matching figures for CGCCCGCGGAAACGCGCG (((..(((....)))))): -8.68 kcal/mol and 42.4 °C.
Regarding GGCTTCGAAAGAATTGCC ((((((....)))..))), the folding enthalpy in series [1] was -23.3 kcal/mol. The Tm in series [2] worked out at 35.4 °C.
The matching figures for GTTCGCGAAAGCGCAAAC ((((((....)))..))): -7.42 kcal/mol and 29 °C.
GACAAGGGAAACCTTGTC (((((((....))))))): in series [1], the folding enthalpy is -40.4 kcal/mol. Further, in series [2], the Tm came out at 59.4 °C.
The matching figures for GCGGGGCGAAAGCCTTGC ((..(((....)))..)): -18 kcal/mol and 58.4 °C.
The matching figures for GGGCCTGGAAACGGGCTC (.(((.(....).))).): -24 kcal/mol and 50.2 °C.
The matching figures for GTCGGAGGAAACTTCGGC (.((.((....)).)).): -24.3 kcal/mol and 38.4 °C.
Regarding GCAGTCGAAAGACATTGC ((((((....)))..))), the folding enthalpy in series [1] was -17.1 kcal/mol. Also, in series [2], the Tm amounted to 38.1 °C.
